Screening data deposited in PubChem by The Scripps Research Institute Molecular Screening Center.
SIAE inh: blocks human sialic acid acetylesterase; Q9HAT2; SIAE FP-Rh probe binding, fluorescence polarization; inhibition, % at 9.66 µM; actives 0.69% (n = 370,000); AID 1053197;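 active means inhibition above a cutoff: mean of compounds within the control limits plus 3 SD of those, cut at about 17% in these data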;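 further: 0% = plate median of compound wells and 100% = probe without SIAE protein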
Target sequence (Q9HAT2 whole entry, looked up): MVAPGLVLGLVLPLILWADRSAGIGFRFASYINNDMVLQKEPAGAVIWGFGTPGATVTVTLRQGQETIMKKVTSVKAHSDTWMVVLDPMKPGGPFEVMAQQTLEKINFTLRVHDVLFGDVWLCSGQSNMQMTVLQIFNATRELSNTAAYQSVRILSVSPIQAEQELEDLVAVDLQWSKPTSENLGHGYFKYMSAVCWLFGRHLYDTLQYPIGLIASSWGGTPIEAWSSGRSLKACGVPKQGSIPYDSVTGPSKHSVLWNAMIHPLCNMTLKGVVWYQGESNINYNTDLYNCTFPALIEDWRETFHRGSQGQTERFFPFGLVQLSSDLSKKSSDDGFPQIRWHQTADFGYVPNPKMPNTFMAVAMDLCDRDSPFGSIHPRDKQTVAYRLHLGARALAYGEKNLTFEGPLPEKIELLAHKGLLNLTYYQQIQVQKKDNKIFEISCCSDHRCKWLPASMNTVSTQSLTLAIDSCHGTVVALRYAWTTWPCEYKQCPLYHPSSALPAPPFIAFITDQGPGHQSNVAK
PRMT1 FP inh: PRMT1 (human) inhibition, primary screen; recombinant PRMT1, activity-based probe fluorescence polarization; Q99873; actives 1.3% (n = 370,000); inhibition, % at 2.79 µM;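 active means inhibition above about 21% made by adding two undisclosed values, limit read from the data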
HTRA1 inhibitor: inhibitors of human serine peptidase HTRA1. inhibition, % at 5.96 µM. recombinant HTRA1, FP-rhodamine activity-based probe, fluorescence polarization. actives 0.5% (n = 340,000). AID 504803; in the data active means inhibition above about 36%;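 further: 0% = enzyme with DMSO and 100% = wells lacking enzyme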
TCR-CD3 inh: blocks the human TCR-CD3 interaction; TAMRA-labeled TCR probe fluorescence, biochemical; inhibition, % at 9.4 µM; actives 0.37% (n = 360,000); in the data active means inhibition above about 19%;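 further: recombinant mutant TCR 2C K166C tagged with TAMRA read by polarization; 0% = receptor in buffer alone and 100% = receptor with positive control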
ABHD4 inh: ABHD4 (mouse) inhibition, primary FP screen; purified mABHD4, FP-Rh probe fluorescence polarization; Q8VD66; inhibition, % at 8.92 µM; AID 720543; actives 0.54% (n = 370,000);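 active means inhibition exceeding the mean over every tested compound plus 3 SD, cut at about 30% in these data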;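 further: 0% = plate median of compound wells and 100% = S159A mutant with DMSO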
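assay system = mABHD4 protein | compound dosing = single nominal dose of 8.92 µM, 0.89% DMSO final | read-out basis = percent inhibition of probe binding, normalized to plate controls | schedule = Enzyme–compound pre-incubation 45 min, then probe 60 min, both 25 °C | detection = fluorescence polarization, excitation 525 nm, emission 598 nm, BODIPY TMR filters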
PRMT1 inh conf: confirmation of human PRMT1 inhibitors. actives 42% (n = 3,300). recombinant His-PRMT1, activity-based probe fluorescence polarization. shares compounds with PRMT1 FP inh. inhibition, % at 2.79 µM;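 active means mean inhibition across replicates above the hit cutoff derived for the earlier primary screen, cut at about 22% in these data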
* hit, by the source's call; / = not tested or not shown. This is a sample that favours compounds with a hit; in the whole collection about 2.5% have one here.

SMILES | SIAE inh | PRMT1 FP inh | HTRA1 inhibitor | TCR-CD3 inh | ABHD4 inh | PRMT1 inh conf
Fc1ccc(CSc2ccc(-c3ccco3)nn2)cc1 | 6 | 54* | -6 | -6 | 14 | -1
COC(=O)[C@]12C[C@H](CC(=O)N3CCC(c4ccccc4)CC3)C(=O)N(Cc3ccco3)C1=C[C@H](C(C)C)O[C@@H]2C1CC1 | 1 | 0 | / | / | -4 | /
O=C(NC(Cc1ccccc1)C(=O)O)/C(=C/c1ccccc1)NC(=O)c1ccco1 (centres undefined) | -6 | -1 | 8 | -6 | -11 | /
O=Nc1ccc(O)c2ncccc12 | -31 | 4 | 9 | 3 | 0 | /
COc1ccccc1C1CC(c2cccs2)=NN1C(=O)CCC(=O)O (centres undefined) | -5 | -2 | -2 | -5 | -7 | /
COc1cccc(-n2c(-c3ccc4[nH]c(C)c(C)c4c3)n[nH]c2=S)c1 | 8 | 26* | -1 | -8 | -3 | 7
CCN1C(=O)N/C(=C/c2ccc(C)o2)C1=O | 7 | 56* | -1 | 15 | 4 | 9
COc1ccc(CCNC(=O)c2cc(-c3ccco3)nc3ccccc23)cc1 | -10 | 40* | / | 5 | -19 | 16
CCOc1ccc(/C=C/C2=Cc3c(sc(NC(=O)CSc4n[nH]c(N)n4)c3C#N)C(C)(C)C2)cc1 | -14 | 33* | -43 | -3 | -27 | 9
CC(=O)c1cccc(OCc2cc(C(=O)N(C)Cc3ccc(C)o3)no2)c1 | -3 | 32* | 1 | 4 | 2 | 47*
O=C(Nc1cc(S(=O)(=O)N2CCOCC2)ccc1N1CCCC1)c1cc2c(s1)CCCC2 | -1 | -4 | / | / | -3 | /
CCC[C@H]1[C@@H](OC(=O)NCc2ccc(Cl)c(Cl)c2)CC[C@@]23CCCN2C(=O)CCC[C@@H]13 | -4 | 0 | / | / | 7 | /
COc1ccc2nc3ccccc3[n+]([O-])c2c1 | 0 | 37* | 1 | 1 | 1 | 27*
CC1(C)CC(=O)C=C(c2ccccc2-c2cccc(C(N)=O)c2)C1=O | -1 | 4 | / | -2 | -2 | /
CCCCCn1c(=O)c(C(=O)c2ccccc2)nc2ccccc21 | 0 | 2 | -7 | 7 | -8 | /
Cc1noc(C)c1CSc1ccc(Br)cc1 | -4 | -3 | -1 | 3 | 4 | /
Cc1c(NC(=O)C2CCCN(S(=O)(=O)c3ccc(Br)s3)C2)c(=O)n(-c2ccccc2)n1C (centres undefined) | 3 | -7 | / | / | 0 | /
COc1ccc(C(c2nnnn2C(C)(C)C)N2CCN(c3nc4ccccc4s3)CC2)cc1OC (centres undefined) | 5 | -1 | 4 | 0 | -1 | /
CCN(CC)C(=O)CSc1nnc2nnc3cc(OC)ccc3n12 | 6 | 29* | / | -10 | 7 | 26*
Cc1ccccc1NC(=O)CN1CCN(c2nc(-c3ccccc3)cs2)CC1 | -1 | -6 | / | / | -1 | /
Cc1ccc(-c2cc(-c3ccc(C)o3)nc(N)c2C#N)cc1 | -3 | 58* | 8 | 2 | 0 | 79*
CC(C)(C)c1ccc(C(=O)N/C(=C\c2ccco2)C(=O)Nc2ccccc2C(=O)O)cc1 | -10 | 46* | -18 | 3 | -5 | 1
O=C(CSC1=NCCN1)Nc1cccc(C(F)(F)F)c1 | -5 | 52* | -2 | -4 | 6 | 35*
Cc1ccc2oc(C(=O)N(C)Cc3ccc(C)o3)c(C)c2c1 | 1 | 51* | -15 | -11 | 0 | 64*
[O-][n+]1ccccc1C(O)CSc1ccccc1 (centres undefined) | -7 | -1 | / | 5 | 1 | /
SMILES | SIAE inh | PRMT1 FP inh | HTRA1 inhibitor | TCR-CD3 inh | ABHD4 inh | PRMT1 inh conf
CC1(C)CC(=O)C(C=Nc2cccnc2/N=C/C2=C(O)CC(C)(C)CC2=O)=C(O)C1 | 3 | 25* | 2 | 1 | 7 | -2
CC(=O)Nc1ccc2sn(-c3ccccc3)c(=O)c2c1 | 5 | 77* | -5 | 3 | 3 | 89*
C/C(Cn1cnc([N+](=O)[O-])n1)=N\NC(=O)c1ccccc1O | 15 | 0 | 5 | 3 | 8 | /
Cc1cc(Cl)ccc1N=c1ssnc1Cl | -6 | 44* | 3 | -2 | -13 | 94*
COc1ccc(NC(=O)/C=C/c2ccc(C)o2)cc1S(=O)(=O)N1CCOCC1 | -10 | 45* | -6 | 3 | -4 | 30*
O=C(COC(=O)/C=C/c1cccs1)Nc1nc(-c2ccccc2)cs1 | 8 | -4 | -1 | 0 | -4 | /
COc1ccc2c(c1)CCCN2C(=O)C1CCCN(S(=O)(=O)c2cccc3ccccc23)C1 (centres undefined) | 2 | -3 | / | / | 4 | /
CCN1C(=O)/C(=C/C=C2/Sc3ccc4ccccc4c3N2CCO)SC1=S | -61 | 44* | -19 | -46 | -65 | -3
C/C=C/C=C/C(=O)N1C[C@H](C)N(C)C[C@H]1C | 0 | -1 | / | / | -7 | /
Cc1ccsc1/C=N/N=C/c1sccc1C | -9 | 2 | -4 | 2 | 1 | /
S=c1nccc(-c2cccs2)[nH]1 | 3 | 49* | 0 | -4 | 2 | 22*
Cc1ccc(N2C(=O)CC(Sc3ncn[nH]3)C2=O)cc1C (centres undefined) | 4 | 61* | -3 | 10 | 5 | 44*
COCCn1c(C)cc(C(=O)CSc2ccc3ccccc3n2)c1C | 14 | 35* | -16 | -4 | 10 | -3
CCCC1CCC2(CCCN2CCOC(=S)Nc2cccc(Cl)c2)CC1 (centres undefined) | 10 | 32* | / | / | 5 | 30*
CC(=O)N(c1ccc2oc(=O)sc2c1)S(=O)(=O)c1ccc(C(=O)O)cc1 | -13 | 91* | 8 | 5 | 20 | 80*
O=C(c1ccccc1C(F)(F)F)N1CCC(Oc2cccnc2)CC1 | 2 | -2 | / | / | 6 | /
CC(=O)CC[C@@H]1CC[C@]2(CCCN(S(C)(=O)=O)C2)O1 | -2 | 9 | / | / | -4 | /
CC1(C)CC(=O)C2=C(C1)Nc1ccccc1NC2 | -7 | 25* | -7 | -12 | -1 | 0
Cc1cc(S(=O)(=O)NC(=O)[C@H]2O[C@@H](n3ccc(=O)[nH]c3=O)[C@H](O)[C@@H]2O)ccc1Br | 2 | 4 | / | -2 | 7 | /
S=c1[nH]nc(-c2ccncc2)n1/N=C/C(Cl)=C\c1ccccc1 | 5 | 34* | 0 | 2 | -11 | 19
C/C(=N\Nc1ccc(Cl)c(C(=O)O)c1)c1ccc2c(c1)OCO2 | 10 | 4 | 4 | -4 | 11 | /
